Measured values: article PMC2692502 (Journal of Antimicrobial Chemotherapy, 2009)

Tests used:
[1] = Study 2: single- and multiple-dose pharmacokinetics of the 2 min iv injection; assay type: in vivo, human; conditions: for clearance: CL; for Cmax: HPLC; for Tmax: median (range); for Vd: V; for dose excreted: urine
Outline: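 Healthy adults were randomized single-blind to 6 or 4 mg/kg test compound or placebo as a 2 min peripheral iv injection by syringe driver, once daily for 7 days. Heparinized blood was drawn on days 1 and 7, from predose to 24 h after injection start, plus 36 and 48 h on day 7. Total plasma drug was measured by HPLC (LLOQ 3 mg/L). Non-compartmental analysis gave AUC by the trapezoidal rule and CL, reported as arithmetic means.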

[2] = Study 1: safety and tolerability; assay type: in vivo, human; conditions: Study 1, 6 mg/kg
Outline: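 Healthy adult volunteers in a randomized, open-label, single-dose, two-period crossover. Each received test compound 6 mg/kg as a 30 min iv infusion and as a 2 min peripheral iv injection by syringe driver, in random order, with a 5-day washout. The investigator graded AEs for relatedness (not, unlikely, possibly, probably related) and severity (mild/moderate/severe). Tabulated AEs were possibly or probably related. Follow-up was 1–11 days post-dose.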

[3] = independent of the daptomycin concentration; cited from earlier work
[4] = Study 2, day 7, geometric mean ratio, 6 mg/kg n = 12, 4 mg/kg n = 8, 2 min iv injection
[5] = both, human, plasma, iv, 4 mg/kg, Study 2, day 1, 4 mg/kg 2 min iv injection, plasma, arithmetic mean (SD), n = 8, SD
[6] = both, human, plasma, iv, 4 mg/kg, Study 2, day 7, 4 mg/kg 2 min iv injection once daily, plasma, arithmetic mean (SD), n = 8, SD
[7] = both, human, plasma, iv, 4 mg/kg, SD
[8] = both, human, plasma, iv, 6 mg/kg, Study 2, day 7, 6 mg/kg 2 min iv injection once daily, plasma, arithmetic mean (SD), n = 12, SD
[9] = both, human, plasma, iv, 6 mg/kg, Study 2, day 1, 6 mg/kg 2 min iv injection, plasma, arithmetic mean (SD), n = 12, SD

CCCCCCCCCC(=O)N[C@@H](Cc1c[nH]c2ccccc12)C(=O)N[C@H](CC(N)=O)C(=O)N[C@@H](CC(=O)O)C(=O)N[C@@H]1C(=O)NCC(=O)N[C@@H](CCCN)C(=O)N[C@@H](CC(=O)O)C(=O)N[C@H](C)C(=O)N[C@@H](CC(=O)O)C(=O)NCC(=O)N[C@H](CO)C(=O)N[C@@H]([C@H](C)CC(=O)O)C(=O)N[C@@H](CC(=O)c2ccccc2N)C(=O)O[C@@H]1C [daptomycin]
t1/2 ([1]; Study 2, day 7, 6 mg/kg 2 min iv injection once daily, plasma, arithmetic mean (SD), n = 12, SD): 8.65 (0.63) h | Ratio of 6 mg/kg:4 mg/kg daptomycin (95% CI), AUC0–tau (dose-normalized) [1, 4]: 0.99 (0.87–1.12) | Ratio of 6 mg/kg:4 mg/kg daptomycin (95% CI), Ae0–tau (dose-normalized), cumulative amount of unchanged daptomycin excreted in urine [1, 4]: 0.88 (0.69–1.11) | Ratio of 6 mg/kg:4 mg/kg daptomycin (95% CI), CL [1, 4]: 1.01 (0.9–1.15) | Ratio of 6 mg/kg:4 mg/kg daptomycin (95% CI), Cmax (dose-normalized) [1, 4]: 0.97 (0.82–1.16) | clearance [1, 5]: 0.15 mL/min/kg | clearance [1, 6]: 0.143 mL/min/kg | Cmax [1, 5]: 56.8 µg/mL | Cmax [1, 6]: 62.8 µg/mL | Tmax ([1]; both, human, plasma, iv, 4 mg/kg, Study 2, day 1, 4 mg/kg 2 min iv injection, plasma, n = 8): 8.4 min | Tmax ([1]; both, human, plasma, iv, 4 mg/kg, Study 2, day 7, 4 mg/kg 2 min iv injection once daily, plasma, n = 8): 15 min | Vd [1, 5]: 0.116 L/kg | Vd [1, 6]: 0.109 L/kg | half-life ([1]; both, human, plasma, iv, 4 mg/kg, t1/2, Study 2, day 1, 4 mg/kg 2 min iv injection, plasma, arithmetic mean (SD), n = 8, SD): 545 min | half-life ([1]; both, human, plasma, iv, 4 mg/kg, t1/2, Study 2, day 7, 4 mg/kg 2 min iv injection once daily, plasma, arithmetic mean (SD), n = 8, SD): 536 min | AUC(0-inf) [1, 7]: 468 µg·h/mL | AUC(0-t) [1, 7]: 475 µg·h/mL | clearance [1, 8]: 0.145 mL/min/kg | Cmax [1, 9]: 97.5 µg/mL | Cmax [1, 8]: 91.8 µg/mL | Tmax ([1]; both, human, plasma, iv, 6 mg/kg, Study 2, day 1, 6 mg/kg 2 min iv injection, plasma, n = 12): 1.8 min | Tmax ([1]; both, human, plasma, iv, 6 mg/kg, Study 2, day 7, 6 mg/kg 2 min iv injection once daily, plasma, n = 12): 15 min | Vd [1, 9]: 0.106 L/kg | half-life ([1]; both, human, plasma, iv, 6 mg/kg, t1/2, Study 2, day 1, 6 mg/kg 2 min iv injection, plasma, arithmetic mean (SD), n = 12, SD): 506 min | AUC(0-t) ([1]; both, human, plasma, iv, 6 mg/kg, SD): 701 µg·h/mL | dose excreted ([1]; both, human, iv, 4 mg/kg, SD): 54.3% | dose excreted ([1]; both, human, iv, 6 mg/kg, SD): 56.7% | local tolerability reaction: mild tenderness ([2]; 2 min iv injection group): one subject | Subjects with at least one adverse event possibly or probably related to study drug: Any adverse event ([2]; 2 min iv injection, n = 16): 4 (25) n (%) | Subjects with related adverse event: Gastrointestinal disorders ([2]; 2 min iv injection, n = 16): 1 (6) n (%) | Subjects with related adverse event: Infections and infestations ([2]; 2 min iv injection, n = 16): 1 (6) n (%) | Subjects with related adverse event: Nervous system disorders ([2]; 2 min iv injection, n = 16): 1 (6) n (%) | Subjects with related adverse event: fatigue ([2]; 2 min iv injection, n = 16): 1 (6) n (%) | Subjects with related adverse event: headache ([2]; 2 min iv injection, n = 16): 1 (6) n (%) | Subjects with related adverse event: nausea ([2]; 2 min iv injection, n = 16): 1 (6) n (%) | Subjects with related adverse event: urinary tract infection ([2]; 2 min iv injection, n = 16): 1 (6) n (%) | local tolerability reaction: mild tenderness ([2]; 30 min iv infusion group): two subjects | local tolerability reaction: pain ([2]; 30 min iv infusion group): one subject | Subjects with at least one adverse event possibly or probably related to study drug: Any adverse event ([2]; 30 min iv infusion, n = 15): 2 (13) n (%) | Subjects with related adverse event: Gastrointestinal disorders ([2]; 30 min iv infusion, n = 15): 0 n (%) | Subjects with related adverse event: Infections and infestations ([2]; 30 min iv infusion, n = 15): 2 (13) n (%) | Subjects with related adverse event: Nervous system disorders ([2]; 30 min iv infusion, n = 15): 0 n (%) | Subjects with related adverse event: fatigue ([2]; 30 min iv infusion, n = 15): 0 n (%) | Subjects with related adverse event: headache ([2]; 30 min iv infusion, n = 15): 0 n (%) | Subjects with related adverse event: nausea ([2]; 30 min iv infusion, n = 15): 0 n (%) | Subjects with related adverse event: urinary tract infection ([2]; 30 min iv infusion, n = 15): 2 (13) n (%) | serious or severe AEs or deaths ([2]; both regimens): no serious or severe AEs or deaths were reported | tolerability ([2]; both regimens): well tolerated | total AEs reported ([2]; both regimens, 16 subjects): 21 | AEs of mild severity ([2]; both regimens, of 21 AEs): Nineteen | protein bound [3]: 90–93%
